Measurements: ChEMBL document CHEMBL4339192, “De Novo Designed Amphipathic α-Helical Antimicrobial Peptides Incorporating Dab and Dap Residues on the Polar Face To Treat the Gram-Negative Pathogen, Acinetobacter baumannii” (J Med Chem, 2019)
Converted amounts (≈) assume the structure as drawn. Where a SMILES comes first, the peptide text is derived from it. [ ]: non-standard residue; d: D form. dOrn = NCCC[C@@H](N)C(=O)O

How the values were obtained:
Type in all cases: functional
Acinetobacter baumannii [1] = assay: Antibacterial activity against Acinetobacter baumannii 649 measured after 24 hrs by microtiter dilution method; conditions: Acinetobacter baumannii, 649, 24 h
How it was run: (§1)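 Broth microdilution in Mueller-Hinton (MH) medium. […] Plates were incubated 24 h at 37 °C. MIC was the lowest peptide concentration that inhibited growth, based on three sets of replicates.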

Acinetobacter baumannii [2] = assay: Antibacterial activity against Acinetobacter baumannii isolate 1001611 measured after 24 hrs by microtiter dilution method; conditions: isolate 1001611, 24 h; how it was run: as §1
Acinetobacter baumannii [3] = assay: Antibacterial activity against Acinetobacter baumannii isolate 1007660 measured after 24 hrs by microtiter dilution method; conditions: isolate 1007660, 24 h; how it was run: as §1
Acinetobacter baumannii [4] = assay: Antibacterial activity against Acinetobacter baumannii isolate 1021371 measured after 24 hrs by microtiter dilution method; conditions: isolate 1021371, 24 h; how it was run: as §1
Acinetobacter baumannii [5] = assay: Antibacterial activity against Acinetobacter baumannii isolate 952654 measured after 24 hrs by microtiter dilution method; conditions: isolate 952654, 24 h; how it was run: as §1
Acinetobacter baumannii [6] = assay: Antibacterial activity against Acinetobacter baumannii isolate 9383370 measured after 24 hrs by microtiter dilution method; conditions: isolate 9383370, 24 h; how it was run: as §1
Acinetobacter baumannii [7] = assay: Antibacterial activity against Acinetobacter baumannii isolate 961997 measured after 24 hrs by microtiter dilution method; conditions: isolate 961997, 24 h; how it was run: as §1
Acinetobacter baumannii [8] = assay: Antibacterial activity against Acinetobacter baumannii isolate 1002956 measured after 24 hrs by microtiter dilution method; conditions: isolate 1002956, 24 h; how it was run: as §1
Acinetobacter baumannii [9] = assay: Antibacterial activity against Acinetobacter baumannii isolate 977751 measured after 24 hrs by microtiter dilution method; conditions: isolate 977751, 24 h; how it was run: as §1
Acinetobacter baumannii [10] = assay: Antibacterial activity against Acinetobacter baumannii isolate 1035166 measured after 24 hrs by microtiter dilution method; conditions: isolate 1035166, 24 h; how it was run: as §1
Acinetobacter baumannii [11] = assay: Antibacterial activity against Acinetobacter baumannii isolate 1010282 measured after 24 hrs by microtiter dilution method; conditions: isolate 1010282, 24 h; how it was run: as §1
Acinetobacter baumannii [12] = assay: Antibacterial activity against Acinetobacter baumannii isolate 1010245 measured after 24 hrs by microtiter dilution method; conditions: isolate 1010245, 24 h; how it was run: as §1
Acinetobacter baumannii [13] = assay: Antibacterial activity against Acinetobacter baumannii isolate 1017395 measured after 24 hrs by microtiter dilution method; conditions: isolate 1017395, 24 h; how it was run: as §1
Acinetobacter baumannii [14] = assay: Antibacterial activity against Acinetobacter baumannii isolate 968886 measured after 24 hrs by microtiter dilution method; conditions: isolate 968886, 24 h; how it was run: as §1
Acinetobacter baumannii [15] = assay: Antibacterial activity against Acinetobacter baumannii isolate 964304 measured after 24 hrs by microtiter dilution method; conditions: isolate 964304, 24 h; how it was run: as §1
Acinetobacter baumannii [16] = assay: Antibacterial activity against Acinetobacter baumannii isolate 963659 measured after 24 hrs by microtiter dilution method; conditions: isolate 963659, 24 h; how it was run: as §1
Acinetobacter baumannii [17] = assay: Antibacterial activity against Acinetobacter baumannii isolate 963618 measured after 24 hrs by microtiter dilution method; conditions: isolate 963618, 24 h; how it was run: as §1
Acinetobacter baumannii [18] = assay: Antibacterial activity against Acinetobacter baumannii isolate 1018887 measured after 24 hrs by microtiter dilution method; conditions: isolate 1018887, 24 h; how it was run: as §1
Acinetobacter baumannii [19] = assay: Antibacterial activity against Acinetobacter baumannii isolate 1035794 measured after 24 hrs by microtiter dilution method; conditions: isolate 1035794, 24 h; how it was run: as §1
Acinetobacter baumannii [20] = assay: Antibacterial activity against Acinetobacter baumannii isolate 981650 measured after 24 hrs by microtiter dilution method; conditions: isolate 981650, 24 h; how it was run: as §1
Acinetobacter baumannii [21] = assay: Antibacterial activity against Acinetobacter baumannii isolate 965463 measured after 24 hrs by microtiter dilution method; conditions: isolate 965463, 24 h; how it was run: as §1
Acinetobacter baumannii [22] = assay: Antibacterial activity against polymyxin B/colistin-resistant Acinetobacter baumannii M89963 measured after 24 hrs by microtiter dilution method; conditions: M89963, 24 h; how it was run: as §1
Acinetobacter baumannii [23] = assay: Antibacterial activity against polymyxin B/colistin-resistant Acinetobacter baumannii M89953 measured after 24 hrs by microtiter dilution method; conditions: M89953, 24 h; how it was run: as §1
Acinetobacter baumannii [24] = assay: Antibacterial activity against polymyxin B/colistin-resistant Acinetobacter baumannii M89952 measured after 24 hrs by microtiter dilution method; conditions: M89952, 24 h; how it was run: as §1
Acinetobacter baumannii [25] = assay: Antibacterial activity against polymyxin B/colistin-resistant Acinetobacter baumannii M89951 measured after 24 hrs by microtiter dilution method; conditions: M89951, 24 h; how it was run: as §1
Acinetobacter baumannii [26] = assay: Antibacterial activity against polymyxin B/colistin-resistant Acinetobacter baumannii M89949 measured after 24 hrs by microtiter dilution method; conditions: M89949, 24 h; how it was run: as §1
Acinetobacter baumannii [27] = assay: Antibacterial activity against polymyxin B/colistin-resistant Acinetobacter baumannii M89941 measured after 24 hrs by microtiter dilution method; conditions: M89941, 24 h; how it was run: as §1

CC(=O)N[C@H](CCCCN)C(=O)N[C@H](CC(C)C)C(=O)N[C@H](CCCN)C(=O)N[C@H](CO)C(=O)N[C@H](CC(C)C)C(=O)N[C@H](CC(C)C)C(=O)N[C@H](CCCN)C(=O)N[C@@H](C(=O)N[C@H](CC(C)C)C(=O)N[C@H](CO)C(=O)N[C@H](CCCN)C(=O)N[C@H](C)C(=O)N[C@H](C)C(=O)N[C@H](C)C(=O)N[C@H](C)C(=O)N[C@H](C)C(=O)N[C@H](CC(C)C)C(=O)N[C@H](CCCN)C(=O)N[C@@H](C(=O)N[C@H](CC(C)C)C(=O)N[C@H](CC(C)C)C(=O)N[C@H](CCCN)C(=O)N[C@H](C)C(=O)N[C@H](CC(C)C)C(=O)N[C@H](CO)C(=O)N[C@H](CCCN)C(N)=O)[C@H](C)O)[C@H](C)O (Ac-[dK][dL][dOrn][dS][dL][dL][dOrn][dT][dL][dS][dOrn][dA][dA][dA][dA][dA][dL][dOrn][dT][dL][dL][dOrn][dA][dL][dS][dOrn]-NH2)
MIC (Acinetobacter baumannii [1]): 1.5 µM (≈ 4 µg/mL) | MIC (Acinetobacter baumannii [2]): 1.5 µM (≈ 4 µg/mL) | MIC (Acinetobacter baumannii [3]): 1.5 µM (≈ 4 µg/mL) | MIC (Acinetobacter baumannii [4]): 1.5 µM (≈ 4 µg/mL) | MIC (Acinetobacter baumannii [5]): 1.5 µM (≈ 4 µg/mL) | MIC (Acinetobacter baumannii [6]): 3 µM (≈ 8 µg/mL) | MIC (Acinetobacter baumannii [7]): 1.5 µM (≈ 4 µg/mL) | MIC (Acinetobacter baumannii [8]): 1.5 µM (≈ 4 µg/mL) | MIC (Acinetobacter baumannii [9]): 6 µM (≈ 16 µg/mL) | MIC (Acinetobacter baumannii [10]): 1.5 µM (≈ 4 µg/mL) | MIC (Acinetobacter baumannii [11]): 1.5 µM (≈ 4 µg/mL) | MIC (Acinetobacter baumannii [12]): 1.5 µM (≈ 4 µg/mL) | MIC (Acinetobacter baumannii [13]): 3 µM (≈ 8 µg/mL) | MIC (Acinetobacter baumannii [14]): 3 µM (≈ 8 µg/mL) | MIC (Acinetobacter baumannii [15]): 1.5 µM (≈ 4 µg/mL) | MIC (Acinetobacter baumannii [16]): 0.7 µM (≈ 1.87 µg/mL) | MIC (Acinetobacter baumannii [17]): 1.5 µM (≈ 4 µg/mL) | MIC (Acinetobacter baumannii [18]): 3 µM (≈ 8 µg/mL) | MIC (Acinetobacter baumannii [19]): 3 µM (≈ 8 µg/mL) | MIC (Acinetobacter baumannii [20]): 1.5 µM (≈ 4 µg/mL) | MIC (Acinetobacter baumannii [21]): 3 µM (≈ 8 µg/mL) | MIC (Acinetobacter baumannii [22]): 2.9 µM (≈ 7.74 µg/mL) | MIC (Acinetobacter baumannii [23]): 1.5 µM (≈ 4 µg/mL) | MIC (Acinetobacter baumannii [24]): 1.5 µM (≈ 4 µg/mL) | MIC (Acinetobacter baumannii [25]): 1.5 µM (≈ 4 µg/mL) | MIC (Acinetobacter baumannii [26]): 2.9 µM (≈ 7.74 µg/mL) | MIC (Acinetobacter baumannii [27]): 2.9 µM (≈ 7.74 µg/mL)
